In ChEMBL document CHEMBL4602700, “Discovery of WD Repeat-Containing Protein 5 (WDR5)-MYC Inhibitors Using Fragment-Based Methods and Structure-Based Design” (J Med Chem, 2020):
Active and inactive are the calls of the source. The calls are words filed in the database; no cut-off is given here.

Assays:
[1] = target: T1, WD repeat-containing protein 5 (Homo sapiens, UniProt P61964); test: Inhibition of N-terminal FLAG-tagged human full-length WDR5 expressed in HEK293T cells harboring human C-terminal HA-tagged c-MYC assessed as reduction in WDR5-MYC interaction at 50 uM by immunoprecipitation analysis; settings: HEK-293T
[2] = target: T1, WD repeat-containing protein 5; test: Inhibition of WDR5 in human HEK293T cells assessed as reduction in WDR5-MYC interaction at 5 uM incubated for 24 hrs by immunoprecipitation analysis; format: cell-based; settings: HEK-293T
Procedure, shortened: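 Intact HEK293 cells (WDR5-FLAG/c-MYC-HA) at ~70% confluence, PBS-washed, treated 24 h with 5 μM compound in OptiMEM; lysates α-FLAG immunoprecipitated overnight at 4 °C, MYC co-precipitation immunoblotted, input blotted for MYC levels; normalized to vehicle; minimum two biological repeats.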

[3] = target: T1, WD repeat-containing protein 5; test: Binding affinity to recombinant human His/FLAG-tagged WDR5 (22 to 334 residues) expressed in Escherichia coli expression system using FITC-AHx-SEEEIDVVSV as substrate by fluorescence polarization assay
[4] = target: MLL1-ASH2L/RbBP5/WDR5/DPY30 (Homo sapiens) (UniProt P61964+Q03164+Q9UBL3+Q15291+Q9C005); test: Inhibition of MLL1/WDR5/RBBP5/ASH2L/DPY30 complex (unknown origin) assessed as reduction in histone methyltransferase activity; format: protein assay
[5] = target: T1, WD repeat-containing protein 5; test: Inhibition of N-terminal FLAG-tagged human full-length WDR5 expressed in HEK293T cells harboring human C-terminal HA-tagged c-MYC assessed as reduction in MYC recruitment RNPS1 binding site at 20 uM incubated for 10 hrs by chromatin immunoprecipitation analysis; format: cell-based; settings: HEK-293T
Procedure, shortened: (§1)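 HEK293 cells expressing HA-MYC and GFP grown to ~70% confluence, PBS-washed, treated 10 h in OptiMEM. Crosslinked 1% formaldehyde 10 min at room temperature, quenched with 125 mM glycine. Sonicated chromatin, α-HA ChIP; qPCR percent input against a 30-fold dilution of decrosslinked chromatin. One-tailed t-test; minimum three independent biological repeats.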

[6] = target: T1, WD repeat-containing protein 5; test: Inhibition of N-terminal FLAG-tagged human full-length WDR5 expressed in HEK293T cells harboring human C-terminal HA-tagged c-MYC assessed as reduction in MYC recruitment C7orf40 binding site at 20 uM incubated for 10 hrs by chromatin immunoprecipitation analysis; format: cell-based; settings: HEK-293T
Procedure, shortened: as §1

[7] = target: T1, WD repeat-containing protein 5; test: Inhibition of N-terminal FLAG-tagged human full-length WDR5 expressed in HEK293T cells harboring human C-terminal HA-tagged c-MYC assessed as reduction in MYC recruitment RPL5 binding site at 20 uM incubated for 10 hrs by chromatin immunoprecipitation analysis; format: cell-based; settings: HEK-293T
Procedure, shortened: as §1

[8] = target: T1, WD repeat-containing protein 5; test: Inhibition of N-terminal FLAG-tagged human full-length WDR5 expressed in HEK293T cells harboring human C-terminal HA-tagged c-MYC assessed as reduction in MYC recruitment […] binding site at 20 uM incubated for 10 hrs by chromatin immunoprecipitation analysis; format: cell-based; settings: HEK-293T
Procedure, shortened: as §1

[9] = target: T1, WD repeat-containing protein 5; test: Inhibition of N-terminal FLAG-tagged human full-length WDR5 expressed in HEK293T cells harboring human C-terminal HA-tagged c-MYC assessed as reduction in MYC recruitment RPS14 binding site at 20 uM incubated for 10 hrs by chromatin immunoprecipitation analysis; format: cell-based; settings: HEK-293T
Procedure, shortened: as §1

[10] = target: T1, WD repeat-containing protein 5; test: Inhibition of N-terminal FLAG-tagged human full-length WDR5 expressed in HEK293T cells harboring human C-terminal HA-tagged c-MYC assessed as reduction in MYC recruitment ZFPM1 binding site at 20 uM incubated for 10 hrs by chromatin immunoprecipitation analysis; format: cell-based; settings: HEK-293T
Procedure, shortened: as §1

inhibition [1]	inhibition [2]	Kd [3] [µM]	inhibition [4]	SMILES	also measured
Active	Active	0.4		O=S(=O)(Nc1cn(C2CCCC2)cn1)c1cc(Br)cc(Cl)c1O	
		5		O=C(c1nc(NS(=O)(=O)c2cc(Br)cc(Cl)c2O)cn1C1CCCC1)N1CCC(C2CCCN2)CC1 (configuration not stated)	
Active	Active		Active	CCOC(=O)c1nc(NS(=O)(=O)c2cc(Br)cc(Cl)c2O)cn1C1CCCC1	
Active	inactive		Active	O=S(=O)(Nc1cnn(C2CCCC2)c1)c1cc(Br)cc(Cl)c1O	
Active	Active		Active	CNC(=O)c1nc(NS(=O)(=O)c2cc(Br)cc(Cl)c2O)cn1C1CCCC1	
Active	Active		Active	CS(=O)(=O)c1nc(NS(=O)(=O)c2cc(Br)cc(Cl)c2O)cn1C1CCCC1	inhibition [5]: Active; inhibition [6]: Active; inhibition [7]: Active; inhibition [8]: inactive; inhibition [9]: Active; inhibition [10]: inactive

The next lines start with the compound.

SMILES	inhibition [1]	inhibition [2]	Kd [3] [µM]	inhibition [4]	also measured
O=S(=O)(Nc1cn(C(C2CC2)C2CC2)cn1)c1cc(Br)cc(Cl)c1O			1.2		
O=S(=O)(Nc1cn(CC2CCCO2)cn1)c1cc(Br)cc(Cl)c1O (configuration not stated)			8		
O=S(=O)(Nc1cn(CC2CC2)cn1)c1cc(Br)cc(Cl)c1O			2.1		
O=S(=O)(Nc1nc2ccccc2s1)c1cc(Br)cc(Cl)c1O			32		
O=S(=O)(Nc1cn(C2CCNC2)cn1)c1cc(Br)cc(Cl)c1O (configuration not stated)			11		
